# According to ChEMBL document CHEMBL4359879, “Synthesis and evaluation of 2-carboxy indole derivatives as potent and selective anti-leukemic agents” (Eur J Med Chem, 2019):
# Active and inactive are the calls of the source. No cut-off for these calls is given here.
# Key:
# Tubulin (Homo sapiens) [1] = target: T1, Tubulin (Homo sapiens) (UniProt P68371+Q9H4B7+P0DPH7+P68366+Q13509+Q71U36+P04350+Q3ZCM7+P07437+P68363+Q9BQE3+Q6PEY2+Q13885+Q9BVA1+Q9BUF5); assay: Inhibition of tubulin polymerization in human RS4:11 cells at 300 nM by Western blot analysis; format: cell-based; conditions: TDE = time-dependent effect
# How it was run: (§1)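 Leukemia cells (RS4;11, CEM, HL60) treated with 300 nM for 0, 15, 30, 60 and 360 min. Western blotting for β-tubulin and p53, with lamin B1 as loading control and chemiluminescent detection.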
# HL-60 [2] = assay: Effect on human HL60 cells assessed as fold change in SLC8A2 gene expression at 1.085 uM incubated for 6 hrs by microarray-based method; format: functional
# How it was run: (§2)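 HL60 cells were treated in triplicate with 1.085 µM or vehicle for 6 h. Total RNA was extracted with on-column DNase treatment and profiled on expression arrays.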
# HL-60 [3] = assay: Effect on human HL60 cells assessed as fold change in TAF15 gene expression at 1.085 uM incubated for 6 hrs by microarray-based method; format: functional; how it was run: as §2
# HL-60 [4] = assay: Effect on human HL60 cells assessed as fold change in TIAL1 gene expression at 1.085 uM incubated for 6 hrs by microarray-based method; format: functional; how it was run: as §2
# HL-60 [5] = assay: Effect on human HL60 cells assessed as fold change in LSMEM1 gene expression at 1.085 uM incubated for 6 hrs by microarray-based method; format: functional; how it was run: as §2
# HL-60 [6] = assay: Effect on human HL60 cells assessed as fold change in ANKRD36 gene expression at 1.085 uM incubated for 6 hrs by microarray-based method; format: functional; how it was run: as §2
# HL-60 [7] = assay: Effect on human HL60 cells assessed as fold change in TM2D3 gene expression at 1.085 uM incubated for 6 hrs by microarray-based method; format: functional; how it was run: as §2
# HL-60 [8] = assay: Effect on human HL60 cells assessed as fold change in CEP44 gene expression at 1.085 uM incubated for 6 hrs by microarray-based method; format: functional; how it was run: as §2
# HL-60 [9] = assay: Effect on human HL60 cells assessed as fold change in ITPR3 gene expression at 1.085 uM incubated for 6 hrs by microarray-based method; format: functional; how it was run: as §2
# CCRF-CEM [10] = assay: Effect on human CEM cells assessed as increase in p53 protein expression at 300 nM incubated for 15 to 360 mins by Western blot analysis; format: functional, cell-based
# How it was run: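 RS4;11, CEM and HL60 cells were exposed to 300 nM for 0, 15, 30, 60 and 360 min. Lysates were immunoblotted for β-tubulin and p53, with lamin B1 as loading control. Detection was by chemiluminescence.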
# RS4-11 [11] = assay: Induction of apoptosis in human RS4:11 cells at 300 nM incubated for 18 hrs by Annexin V-FITC/propidium iodide staining-based flow cytometric analysis; format: functional, cell-based
# How it was run: (§3)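 CEM, HL60 or RS4;11 cells (5×10^5) treated with 300 nM or vehicle for 18 h. Stained with FITC-Annexin V in binding buffer for 15 min at 37 °C, then PI (5 μg/mL) for 3 min. Analyzed by flow cytometry.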
# Tubulin (Homo sapiens) [12] = target: T1, Tubulin (Homo sapiens); assay: Induction of microtubule network depolymerization in human HeLa cells assessed as formation of condensed chromosomes at 500 nM incubated for 18 hrs by DAPI staining based fluorescence microscopic method; format: cell-based
# How it was run: (§4)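 HeLa cells (100,000/mL) cultured overnight on glass-bottom dishes, then exposed to 500 nM or 1 μM, or DMSO, for 18 h. Permeabilized (0.5% Triton X-100) and fixed (3.7% formaldehyde). Stained overnight at 4 °C with anti-β-tubulin, then Alexa Fluor 647 secondary for 1 h at room temperature, and DAPI 1 μg/mL for 10 min. Examined by fluorescence microscopy.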
# RS4-11 [13] = assay: Antiproliferative activity against human RS4:11 cells incubated for 48 hrs by MTT assay; format: functional, cell-based; conditions: RS4-11, 48 h
# How it was run: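 Cells grown in RPMI-1640 with 10% FBS, penicillin/streptomycin, 37 °C, 5% CO2. After 48 h of exposure to a dilution series, MTT was added (0.5 mg/ml final) for 4 h. Formazan was dissolved overnight in acidic SDS (10% SDS, 0.01 mol/L HCl) and absorbance read at 570 and 620 nm. Survival was expressed relative to controls, and EC50 was fitted from dose-response curves.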
# CCRF-CEM [14] = assay: Induction of apoptosis in human CEM cells at 300 nM incubated for 18 hrs by Annexin V-FITC/propidium iodide staining-based flow cytometric analysis; format: functional, cell-based; how it was run: as §3
# HL-60 [15] = assay: Effect on human HL60 cells assessed as fold change in PHF20L1 gene expression at 1.085 uM incubated for 6 hrs by microarray-based method; format: functional; how it was run: as §2
# HL-60 [16] = assay: Effect on human HL60 cells assessed as fold change in TRPM2 gene expression at 1.085 uM incubated for 6 hrs by microarray-based method; format: functional
# HL-60 [17] = assay: Effect on human HL60 cells assessed as fold change in TBCC gene expression at 1.085 uM incubated for 6 hrs by microarray-based method; format: functional; how it was run: as §2
# HL-60 [18] = assay: Effect on human HL60 cells assessed as fold change in INSIG1 gene expression at 1.085 uM incubated for 6 hrs by microarray-based method; format: functional; how it was run: as §2
# HL-60 [19] = assay: Effect on human HL60 cells assessed as fold change in C14orf180 gene expression at 1.085 uM incubated for 6 hrs by microarray-based method; format: functional; how it was run: as §2
# Tubulin (Homo sapiens) [20] = target: T1, Tubulin (Homo sapiens); assay: Induction of microtubule network depolymerization in human HeLa cells at 1 uM incubated for 18 hrs by DAPI staining based fluorescence microscopic method; format: cell-based; how it was run: as §4
# HL-60 [21] = assay: Effect on human HL60 cells assessed as fold change in ARL17A gene expression at 1.085 uM incubated for 6 hrs by microarray-based method; format: functional; how it was run: as §2
# HL-60 [22] = assay: Effect on human HL60 cells assessed as fold change in GDF10 gene expression at 1.085 uM incubated for 6 hrs by microarray-based method; format: functional; how it was run: as §2
# HL-60 [23] = assay: Effect on human HL60 cells assessed as increase in p53 protein expression at 300 nM incubated for 15 to 360 mins by Western blot analysis; format: functional, cell-based; how it was run: as §1
# HL-60 [24] = assay: Induction of differentiation in human HL60 cells assessed as increase in CD11b positive cells incubated for 48 hrs by 7-AAD staining-based flow cytometric analysis; format: functional, cell-based
# How it was run: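 Vitamin D3 at 100 nM and ATRA at 2 μM served as positive controls. Stained with APC anti-CD11b and PE anti-CD14 for 30 min at 4 °C, then 7-AAD.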
# HL-60 [25] = assay: Induction of cell cycle arrest in human HL60 cells assessed as accumulation of cells at G0/G1 phase at EC50 incubated for 18 hrs by PI staining based flow cytometric analysis (reference value: 56.3%); format: functional
# Tubulin (Homo sapiens) [26] = target: T1, Tubulin (Homo sapiens); assay: Inhibition of tubulin polymerization in human HL60 cells at 300 nM by Western blot analysis; format: cell-based; conditions: TDE = time-dependent effect; how it was run: as §1
# HL-60 [27] = assay: Effect on human HL60 cells assessed as fold change in GDAP1 gene expression at 1.085 uM incubated for 6 hrs by microarray-based method; format: functional; how it was run: as §2
# RS4-11 [28] = assay: Effect on human RS4:11 cells assessed as increase in p53 protein expression at 300 nM incubated for 15 to 360 mins by Western blot analysis; format: functional, cell-based; how it was run: as §1
compound,measurement,setting,value
COC(=O)c1[nH]c2cc(OC)ccc2c1-c1ccc(C(F)(F)F)cc1,inhibition,Tubulin (Homo sapiens) [1],Tde
same,fold change (FC),HL-60 [2],-1.53
same,fold change (FC),HL-60 [3],1.75
same,fold change (FC),HL-60 [4],1.63
same,fold change (FC),HL-60 [5],-1.69
same,fold change (FC),HL-60 [6],1.54
same,fold change (FC),HL-60 [7],-1.65
same,fold change (FC),HL-60 [8],1.76
same,fold change (FC),HL-60 [9],1.57
same,Activity,CCRF-CEM [10],Active
same,Activity,RS4-11 [11],Active
same,Activity,Tubulin (Homo sapiens) [12],Active
same,EC50,RS4-11 [13],300 nM
same,Activity,CCRF-CEM [14],Active
same,fold change (FC),HL-60 [15],1.56
same,fold change (FC),HL-60 [16],2.21
same,fold change (FC),HL-60 [17],-1.54
same,fold change (FC),HL-60 [18],-1.64
same,fold change (FC),HL-60 [19],1.56
same,Activity,Tubulin (Homo sapiens) [20],Active
same,fold change (FC),HL-60 [21],-1.5
same,fold change (FC),HL-60 [22],-1.56
same,Activity,HL-60 [23],Active
same,Activity,HL-60 [24],Dose-dependent effect
same,Activity,HL-60 [25],10.6%
same,inhibition,Tubulin (Homo sapiens) [26],Tde
same,fold change (FC),HL-60 [27],-1.61
same,Activity,RS4-11 [28],Active
